Measurements from ChEMBL document CHEMBL3580577, “Fragment-based exploration of binding site flexibility in Mycobacterium tuberculosis BioA” (J Med Chem, 2015).

Columns and labels:
[1] = test system: Mycobacterium tuberculosis; test: Antimycobacterial activity against Mycobacterium tuberculosis H37Rv assessed as growth inhibition after 9 days by Whole cell growth assay in presence of 1000 nM biotin; assay type: functional, organism-based; settings: 216 h
Method in brief: (§1)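 Virulent H37Rv wild type pregrown in Sauton's medium with 1000 nM biotin to OD580 1.0–1.2, washed twice in biotin-free Sauton's medium, and seeded at OD580 0.03 in biotin-free medium or with 1000 nM biotin added. Compounds were tested at 2-fold dilutions, 1000 to 3.9 µM final, against no-compound controls. OD read after nine days at 37 °C, in triplicate; MIC calculated.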

[2] = test system: Mycobacterium tuberculosis; test: Inhibition of Mycobacterium tuberculosis N-terminal His-tagged BioA assessed as temperature of denaturation shift by […]
Method in brief: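 Differential scanning fluorimetry with 0.05 mg/mL holo BioA in 25 mM HEPES pH 7.5, 50 mM NaCl, 5× SYPRO Orange, and 5 mM fragment from 200 mM DMSO stock. Heated 55–100 °C in 0.5 °C steps with 60 s dwell. Tm taken at the first-derivative peak; the shift is against the mean of DMSO-only controls on the same plate. Four replicates, mean with standard error.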

[3] = test system: Mycobacterium tuberculosis; test: Antimycobacterial activity against Mycobacterium tuberculosis H37Rv assessed as growth inhibition after 9 days by Whole cell growth assay; assay type: functional, organism-based; settings: 216 h; method in brief: as §1
[4] = Inhibition of Mycobacterium tuberculosis N-terminal His-tagged BioA assessed as dissociation constant by isothermal titration calorimetry
Method in brief: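 Isothermal titration calorimetry at 25 °C in 25 mM HEPES pH 7.5, 50 mM NaCl, with 100 µM PLP-saturated His-tagged BioA (E. coli-expressed) in the cell. Ligand at 1.0, 1.5 or 2.0 mM, DMSO matched, given as 2 µL injections 150 s apart with stirring at 750 rpm. First injection discarded; heats of dilution corrected. KD = 1/KA from curve fit, averaged over three replicates.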

[5] = test system: Mycobacterium tuberculosis; test: Antimycobacterial activity against Mycobacterium tuberculosis BioA-UE strain assessed as growth inhibition after 9 days by Whole cell growth assay in presence of 1000 nM biotin; assay type: functional, organism-based; settings: 216 h
Method in brief: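 Mtb BioA-underexpressing strain pregrown in Sauton's medium with 1000 nM biotin to OD580 1.0–1.2, washed twice in biotin-free Sauton's medium, and seeded at OD580 0.03 in medium with 1000 nM biotin plus 200 ng/mL anhydrotetracycline. Compounds were tested at 2-fold serial dilutions, 1000 to 3.9 µM final, against no-compound controls. OD read after nine days at 37 °C, in triplicate; MIC calculated from growth.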

[6] = Inhibition of Mycobacterium tuberculosis H37Rv N-terminal His-tagged BioA using KAPA substrate by in vitro biochemical assay

SMILES | IC50 [1] | ΔTm [2] | IC50 [3] | Kd [4] | IC50 [5] | IC50 [6]
NC(=O)c1ccc(-n2ccnc2)cc1 | > 1000 µM | 4.1 °C | > 1000 µM | 15 µM | > 1000 µM | 
CNCc1ccc(Cn2cccn2)cc1 | > 1000 µM | 5.3 °C | > 1000 µM | 11.7 µM | > 1000 µM | 
NCc1ccc(Cn2cc(Cl)cn2)cc1 |  | -11.9 °C |  | 6.8 µM |  | 
CC(=O)Nc1ccc2c(c1)C=CC2=O | > 1000 µM | 3.6 °C | > 1000 µM | 21.7 µM | > 1000 µM | 
O=c1cc(-c2ccccc2F)[nH]c2cc3c(cc12)OCO3 |  |  |  |  |  | 0.44 µM
NCc1nc2ccccc2s1 | 304 µM | -6.5 °C | 250 µM | 30.3 µM | 368 µM | 
O=C(c1ccccc1)C1CCNCC1 | 357 µM | 3.6 °C | 340 µM | 41.8 µM | 260 µM | 
NC(=O)c1ccc(-c2ccccn2)s1 | > 1000 µM | 6.3 °C | 249 µM | 6.9 µM | 39.2 µM | 
